In data set [1] the test system is Rattus norvegicus. Briefly: Antidiabetic activity in Wistar-Han rat assessed as reduction in glucagon-induced blood glucose excursion at 30 mg/kg, iv after 11 mins. The format is functional. On the set-up: scale not given: the % may be the effect or the level left. The method in brief:
(§1)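 Wistar-Han rats received compound or vehicle i.v. at t = 0 (1, 10 or 30 mg/kg), then a 3 µg/kg i.v. glucagon bolus at 15 min. Blood glucose was sampled at 0, 10, 26, 32, 50 and 80 min, and compound plasma levels were measured. n = 6 rats per dose group.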

Data set [2] can be described thus: Apparent intrinsic clearance in rat liver microsomes. The format is ADME, Microsome. To be noted: read-out: CLH. For orientation: Microsomes from liver hold many membrane-bound enzymes, among them those of drug oxidation.
The subject of data set [3] is Rattus norvegicus. Briefly: Antidiabetic activity in Wistar-Han rat assessed as reduction in glucagon-induced blood glucose excursion at 1 mg/kg, iv after 11 mins. The class given is functional. On the set-up: scale not given: the % may be the effect or the level left. The method in brief:
as §1

The subject of data set [4] is Rattus norvegicus. Briefly: Half life in Wistar-Han rat at 1 mg/kg, iv and 5 mg/kg, po. The class given is ADME, organism-based. The following applies: in vivo. In outline:
(§2)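 Wistar-Han rats were dosed at 1 mg/kg i.v. and 5 mg/kg p.o.; pharmacokinetic parameters were derived from the plasma profiles.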

Data set [5] concerns Rattus norvegicus. Briefly: Antidiabetic activity in Wistar-Han rat assessed as reduction in glucagon-induced blood glucose excursion at 10 mg/kg, iv after 11 mins. The format is functional. On the set-up: scale not given: the % may be the effect or the level left. In outline:
as §1

Data set [6] in a line: Plasma concentration in Wistar-Han rat at 1 mg/kg, iv after 11 mins. The class given is ADME, organism-based. On the set-up: dose 1 mg/kg, route intravenous. In outline: as §1
The target in data set [7] is T1, Glucagon receptor (Homo sapiens, UniProt P47871). The experiment in a line: Displacement of [125I]Glucagon-Cex from human GCGR. The method in brief:
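Displacement of [125I]glucagon-Cex from membranes containing the human glucagon receptor, run with 0.2% BSA. Values are geometric means of n ≥ 2 determinations.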
On the technique in general: In a radioligand displacement assay an active substance lowers the binding of a labelled ligand.

Data set [8] addresses Glucagon receptor (Rattus norvegicus) (UniProt P30082). The experiment in a line: Antagonist activity at rat GCGR assessed as inhibition of glucagon-induced cAMP production.
Data set [9] deals with Glucagon-like peptide 1 receptor (Homo sapiens, UniProt P43220). The experiment in a line: Displacement of [125I]GLP-1 from human GLP1R. In outline: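 Displacement of [125I]GLP-1 from membranes expressing the human GLP-1 receptor.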
Data set [10] in a line: Lipophilicity, log D of the compound in octanol-phosphate buffer at pH 7.4. The format is physicochemical. To be noted: octanol/phosphate buffer, read-out: logD. In outline:
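Shake-flask partition between octanol and buffer at pH 7.4.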

The target in data set [11] is T2, Gastric inhibitory polypeptide receptor (Homo sapiens, UniProt P48546).
T2 sequence (P48546 whole entry): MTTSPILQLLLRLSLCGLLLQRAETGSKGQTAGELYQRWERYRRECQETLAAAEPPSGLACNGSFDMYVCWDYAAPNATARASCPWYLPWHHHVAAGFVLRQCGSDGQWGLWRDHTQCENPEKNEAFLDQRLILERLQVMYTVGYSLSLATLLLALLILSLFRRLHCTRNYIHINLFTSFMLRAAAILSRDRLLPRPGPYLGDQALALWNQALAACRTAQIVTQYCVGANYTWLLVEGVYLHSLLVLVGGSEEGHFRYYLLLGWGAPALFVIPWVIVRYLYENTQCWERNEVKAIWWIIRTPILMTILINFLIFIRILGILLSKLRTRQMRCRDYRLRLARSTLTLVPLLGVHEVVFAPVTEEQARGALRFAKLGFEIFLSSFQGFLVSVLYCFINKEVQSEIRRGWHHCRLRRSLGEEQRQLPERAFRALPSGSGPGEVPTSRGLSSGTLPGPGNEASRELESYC
The experiment in a line: Displacement of [125I]GIP from human GIPR.

A short description of data set [12]: Permeability across low transporter-containing MDCK2 cells. To be noted: dog, MDCK; read-out: permeability. The format is ADME, cell-based, Canis lupus familiaris, MDCK-II.
The nature of data set [13]: Cytotoxicity against human THLE cells after 72 hrs. The following applies: thle. The class given is cell-based. In outline: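 Transformed human liver epithelial (THLE) cells were exposed to compound for 72 h. Cytotoxicity was read as cellular ATP depletion and reported as the concentration predicted to kill 50% of cells.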
Data set [14] can be described thus: Kinetic solubility of the compound at pH 6.5. The format is physicochemical. The following applies: buffer, read-out: Kinetic_solubility.
The subject of data set [15] is Rattus norvegicus. The experiment in a line: Oral bioavailability in Wistar-Han rat at 5 mg/kg. The format is ADME, organism-based. The following applies: in vivo. The method in brief: as §2
The subject of data set [16] is Rattus norvegicus. The experiment in a line: Volume of distribution at steady state in Wistar-Han rat at 1 mg/kg, iv and 5 mg/kg, po. The class given is ADME, organism-based. The following applies: in vivo. In outline:
as §2

A short description of data set [17]: Plasma concentration in Wistar-Han rat at 30 mg/kg, iv after 11 mins. The class given is ADME, organism-based. On the set-up: dose 30 mg/kg, route intravenous. In outline:
as §1

The nature of data set [18]: Plasma concentration in Wistar-Han rat at 10 mg/kg, iv after 11 mins. The format is ADME, organism-based. On the set-up: dose 10 mg/kg, route intravenous. In outline:
as §1

For data set [19], the species on record is Rattus norvegicus. The experiment in a line: Antidiabetic activity in Wistar-Han rat assessed as reduction in glucagon-induced blood glucose excursion.
For data set [20], the target named is T1, Glucagon receptor. Briefly: Antagonist activity at human GCGR assessed as inhibition of glucagon-induced cAMP accumulation in cell-based assay. The format is functional. In outline: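 Cell line expressing the human glucagon receptor. Antagonism was measured as inhibition of glucagon-induced cAMP production. […] Values are geometric means of n ≥ 2 determinations.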

The text below walks through data of ChEMBL document CHEMBL1933020, “A novel series of glucagon receptor antagonists with reduced molecular weight and lipophilicity” (Bioorg Med Chem Lett, 2012).

The Ki is the dissociation constant of the complex between target and ligand, obtained from inhibition or displacement. A word on the Kb: it is the equilibrium dissociation constant of an antagonist, usually derived from a functional assay. As usually defined, the logD is lipophilicity at a set pH, counting ionised and neutral species. By IC50 is commonly meant the midpoint of a concentration-inhibition curve.

Converted amounts (≈) assume the structure as drawn. Some results are limits rather than exact numbers.

T1 sequence (P47871 whole entry): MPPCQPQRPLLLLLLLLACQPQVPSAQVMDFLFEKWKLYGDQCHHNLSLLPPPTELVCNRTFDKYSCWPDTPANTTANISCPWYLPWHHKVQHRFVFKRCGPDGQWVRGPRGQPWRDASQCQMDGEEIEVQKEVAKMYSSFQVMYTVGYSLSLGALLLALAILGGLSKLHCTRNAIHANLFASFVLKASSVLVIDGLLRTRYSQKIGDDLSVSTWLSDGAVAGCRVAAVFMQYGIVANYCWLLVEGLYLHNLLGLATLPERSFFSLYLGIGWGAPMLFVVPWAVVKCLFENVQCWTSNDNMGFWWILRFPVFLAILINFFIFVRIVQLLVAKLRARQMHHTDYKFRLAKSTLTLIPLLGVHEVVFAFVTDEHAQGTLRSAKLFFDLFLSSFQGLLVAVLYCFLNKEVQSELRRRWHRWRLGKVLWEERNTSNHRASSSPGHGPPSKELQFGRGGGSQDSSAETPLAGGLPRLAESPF
Glucagon-like peptide 1 receptor, sequence (P43220 whole entry): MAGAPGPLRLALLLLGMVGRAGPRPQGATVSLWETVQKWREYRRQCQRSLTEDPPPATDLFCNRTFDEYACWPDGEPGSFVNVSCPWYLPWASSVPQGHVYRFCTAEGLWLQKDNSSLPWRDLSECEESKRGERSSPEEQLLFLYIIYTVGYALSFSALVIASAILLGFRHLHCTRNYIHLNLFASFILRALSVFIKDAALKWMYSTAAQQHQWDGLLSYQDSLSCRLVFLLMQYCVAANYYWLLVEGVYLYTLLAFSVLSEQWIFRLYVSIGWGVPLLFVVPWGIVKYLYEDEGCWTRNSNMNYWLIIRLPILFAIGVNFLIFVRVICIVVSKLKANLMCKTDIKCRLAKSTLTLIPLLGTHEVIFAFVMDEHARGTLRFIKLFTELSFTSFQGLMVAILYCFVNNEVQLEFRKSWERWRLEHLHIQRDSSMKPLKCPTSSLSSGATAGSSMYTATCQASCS

For `O=C(O)CCNC(=O)c1ccc(C(Nc2cnn(-c3ccc(C(F)(F)F)cc3)c2)C2CCCC2)cc1` (single isomer, unassigned; (+)) [listing 1 of 2 here], the Activity in the data set on Rattus norvegicus [1] was found to be 24%; with Rattus norvegicus [3], 12%; in the data set with Rattus norvegicus [5] it was 20%. In addition, the CLint scaled in data set [2] is less than 25 mL/min/kg. In the data set on Rattus norvegicus [4], the t1/2 came to 24 min. Also, the concentration at 11 min in [6] was 300 ng/mL; in data set [17] it was 21000 ng/mL; in data set [18], 2280 ng/mL. Also, the inhibition constant Ki at Glucagon receptor [7] worked out at 9 nM; in data set [9], 3340 nM; in data set [11], 152 nM. Moreover, the Kb in data set [8] stood at 2340 nM. Also, in data set [10], the logD is 2.27. For the same compound, the Papp in data set [12] is 6.34 ×10⁻⁶ cm/s. Besides, the IC50 in [13] was 235000 nM. Also, the solubility kinetic in [14] stood at 320 µM (≈ 160 µg/mL). The F in the data set on Rattus norvegicus [15] stood at 2%. The same compound showed a Vdss with Rattus norvegicus [16] of 1.27 L/kg.
For the compound `O=C(O)CCNC(=O)c1ccc(C(Nc2cnn(-c3ccc(C(F)(F)F)cc3)c2)C2CCCC2)cc1` (single isomer, unassigned; (+)) [listing 2 of 2 here], the Activity result in the data set listed under Rattus norvegicus [19] is “Dose-dependent effect”. Further, the Kb at Glucagon receptor [20] was determined as 120 nM.
